Data reported in publication PMC9157599 (Materials Today Bio, 2022).
Numbered stars: 1 amine (or outer) side, 2 acyl side, 3 side chain; on linkers, the order of the positions; unused ones are H or OH. Square brackets hold non-standard residues; d marks the D form. Peptide text beside a SMILES is read from it. * marks the point of attachment. DAMPA = CN(Cc1cnc2nc(N)nc(N)c2n1)c1ccc(C(=O)*)cc1; γGlu = O=C(O)[C@H](CCC(=O)[*:2])N[*:1]

What was measured:
proteinase K = proteinase K (Parengyodontium album, UniProt P06873); assay: Biostability of hydrogels exposed to proteinase K; type: in vitro ADME; conditions: for change of HPLC peak after addition of proteinase K: 37 °C, HPLC spectra (Fig. 1e)
Summary of the method: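 Peptide (1 mg in 5 mL PBS) incubated at 37 °C with proteinase K (3.2 units/mL). Aliquots were taken at each time point and analysed by reverse-phase HPLC on a C18 column, eluting with MeOH and water (each with 0.05% TFA).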

[1] = Gelation by heating-cooling and recovery after injection; type: physicochemical
Summary of the method: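 Gels were formed by dissolving peptide in PBS/Na2CO3 (pH 7.4), heating 30 s (flame or 100 °C water bath), then cooling at room temperature. Samples went onto the rheometer right after gelation: 40 mm parallel plates, 500 μm gap, frequency sweep 0.1–100 rad/s at 1% strain. Gel was measured before and after injection.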

mouse fibroblast (L929) = assay: MTT cell viability, L929; type: cell-based; conditions: 5-200 μM, 48 h, n = 3
Summary of the method: (§1)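 Cells were seeded at 10^4 per well and exposed for 48 h to test compound or hydrogel at 200, 100, 50, 10, 5 or 0 μM. Viability was read by MTT absorbance at 490 nm.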

[2] = system: human umbilical vein endothelial cell (HUVEC); assay: MTT cell viability, HUVEC; type: cell-based; conditions: 5-200 μM, 48 h, n = 3
Summary of the method: as §1

[3] = system: RA synovial fibroblast (RA-FLS); assay: MTT cell viability, RA-FLS; type: cell-based; conditions: 48 h
Summary of the method: as §1

L929 = assay: Live/dead staining, L929; type: cell-based, mouse; conditions: 100 μM, 48 h, Calcein AM/PI; MTX-loaded compared to MTX-GFFY and free MTX groups
Summary of the method: (§2)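 Cells were exposed to hydrogels or free MTX (100 μM) for 48 h, stained with Calcein AM (live) and propidium iodide (dead), and imaged by fluorescence microscopy.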

HUVEC = assay: Live/dead staining, HUVEC; type: cell-based, human; conditions: 100 μM, 48 h, Calcein AM/PI; MTX-loaded compared to MTX-GFFY and free MTX groups
Summary of the method: as §2

RA-FLS [4] = assay: Live/dead staining, RA-FLS; type: cell-based; conditions: 100 μM, 48 h, Calcein AM/PI
RA-FLS [5] = assay: Wound-healing; type: cell-based; conditions: 100 μM, 48 h culture then scratch, n = 6
Summary of the method: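 RA-FLS were serum-starved 12 h, mixed with hydrogels (formed from 100 μM peptide) or MTX solution (100 μM), and cultured 48 h. Monolayers were then scratched. Migration rate was calculated from healed area after a further 12 and 24 h, n = 6.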

RA-FLS [6] = assay: Transwell invasion assay; type: cell-based; conditions: transwell with Matrigel, 100 μM, 24 h, n = 6
Summary of the method: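 RA-FLS were serum-starved 12 h and mixed with hydrogels or MTX solution (100 μM). They were seeded in the upper transwell chamber in serum-free medium with 12.5% Matrigel, with 20% FBS medium below as chemoattractant. After 24 h, invaded cells were stained with 2% crystal violet and counted microscopically, n = 6.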

[7] = system: M1 macrophages (LPS-induced RAW264.7); assay: RT-qPCR of M1 markers in LPS-induced RAW264.7; type: cell-based, Mice; conditions: 100 μM, 24 h, compared to control group (LPS), n = 3
Summary of the method: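 RAW264.7 cells were polarised to M1 with 1% w/v LPS medium for 24 h, then treated with test compound or hydrogel (100 μM) for 24 h. Total RNA was extracted with TRIzol, and iNOS, IL-6 and TNF-α mRNA were quantified by RT-qPCR.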

[8] = system: M1 macrophages (LPS-induced RAW264.7); assay: Western blot of M1 markers in RAW264.7; type: cell-based, Mice; conditions: 100 μM, 24 h, compared to control group (LPS), n = 3
Summary of the method: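 RAW264.7 cells were polarised with […] LPS for 24 h, then treated with test compound or hydrogel (100 μM) for 24 h. Lysate protein was quantified by Bradford assay, run on 10% SDS-PAGE and transferred to PVDF. Membranes were probed overnight at 4 °C for iNOS, IL-6 and TNF-α, then secondary antibody for 120 min at room temperature. Detection was by chemiluminescence, with tubulin reference and densitometry, n = 3.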

RAW264.7 cells = assay: Immunofluorescence staining of iNOS and CD206 on RAW264.7; type: cell-based, Mice; conditions: 100 μM, 24 h
Summary of the method: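 RAW264.7 cells were polarised with 1% w/v LPS-containing medium for 24 h, then exposed to test compound or hydrogel (100 μM) for another 24 h. Cells were immunostained for iNOS (M1) and CD206 (M2) and imaged by fluorescence.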

AIA mice [9] = assay: Therapeutic effect in adjuvant-induced arthritis; type: in vivo, C57BL/6 mice; conditions: n = 5; for paw swelling after 4 weeks of treatment: 20 μL intra-articular, both knees, twice a week for 4 weeks; for clinical score: dynamic, up to 28 days; for skin temperature of hind paws: infrared camera, 28th day after administration
Summary of the method: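 Male C57BL/6 AIA mice (CFA s.c. in the fore underarm; IFA into both hind pads a week later; treatment after one further week) were randomised to groups of n = 5. Dosing was 20 μL intra-articular into both knees twice weekly for 4 weeks. Arthritis was scored clinically, joint diameter was measured weekly by vernier caliper, and hind-paw skin temperature was recorded by infrared camera on day 28.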

AIA mice [10] = assay: Histology and immunohistochemistry of knee joints of AIA mice; type: in vivo, C57BL/6 mice; conditions: day 28
Summary of the method: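 Male 8-week C57BL/6 mice received CFA (1% w/v) s.c. in the fore underarm, then the same dose of IFA into both hind pads a week later. One week on, 20 μL test hydrogel or PBS was given intra-articularly into both knees twice weekly for 4 weeks (n = 5). On day 28 knees were fixed in 4% paraformaldehyde, EDTA-decalcified 30 days, stained H&E and safranin-O/fast green, and Mankin-scored.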

AIA mice [11] = assay: Serum inflammatory cytokines in AIA mice; type: in vivo, C57BL/6 mice; conditions: compared to PBS group, without statistical difference, n = 3 (Figure S13)
AIA mice [12] = assay: Immunofluorescence staining of synovial tissues of AIA mice; type: in vivo, C57BL/6 mice; conditions: for fluorescence signal of iNOS (M1 macrophages) in synovial tissues: n = 3; for synovial pannus / neovascularization (CD31 expression): n = 3 (Fig. 6c, Figure S14)
Summary of the method: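 AIA was induced in male C57BL/6 mice with CFA s.c., followed a week later by IFA into the hind pads. Knees received 20 μL intra-articular treatment twice weekly for 4 weeks. Knee joint sections were stained overnight at 4 °C with antibodies to CD31, F4/80, CD206 or iNOS (1:300), then Alexa Fluor 488 or Cy3 secondaries (1:8000, 2 h, room temperature) and DAPI. Imaging was by fluorescence microscopy, n = 3.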

[13] = hydrogel exposed to proteinase K at 37 °C, images (Figure S8)

Sequence of proteinase K (P06873 106-384, species assumed): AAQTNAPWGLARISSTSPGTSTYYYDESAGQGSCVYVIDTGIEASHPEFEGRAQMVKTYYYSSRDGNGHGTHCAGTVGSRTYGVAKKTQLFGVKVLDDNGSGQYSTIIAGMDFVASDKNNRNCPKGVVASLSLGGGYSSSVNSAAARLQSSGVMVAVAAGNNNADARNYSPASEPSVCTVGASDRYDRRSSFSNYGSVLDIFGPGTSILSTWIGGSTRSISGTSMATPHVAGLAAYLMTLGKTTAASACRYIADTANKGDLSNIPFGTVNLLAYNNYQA

Structure (SMILES)	change of HPLC peak after addition of proteinase K (proteinase K)	wound-healing rate at 24 h (RA-FLS [5])	RA-FLS invasion into the lower chamber (cell numbers) (RA-FLS [6])	relative gene expression of M1 markers (IL-6, TNF-α, iNOS) [7]	expression of iNOS (M1 marker) in RAW264.7 cells (RAW264.7 cells)	paw swelling after 4 weeks of treatment (AIA mice [9])	clinical score (AIA mice [9])	synovial hyperplasia and joint structure (H&E staining) (AIA mice [10])	fluorescence signal of iNOS (M1 macrophages) in synovial tissues (AIA mice [12])	synovial pannus / neovascularization (CD31 expression) (AIA mice [12])	skin temperature of hind paws (AIA mice [9])	further results
CN(Cc1cnc2nc(N)nc(N)c2n1)c1ccc(C(=O)N[C@@H](CCC(=O)NCC(=O)N[C@H](Cc2ccccc2)C(=O)N[C@H](Cc2ccccc2)C(=O)N[C@H](Cc2ccc(O)cc2)C(=O)O)C(=O)O)cc1 [MTX-G^DF^DF^DY] ({DAMPA-γGlu}-G[dF][dF][dY]-OH)	had no obvious change	40%	obviously decreased	all marker genes of M1 macrophages were significantly down-regulated	strongest inhibitory effect	effectively relieved paw swelling	lowest among all groups	knee joint structure was well protected	lowest	lowest among all treatment groups	–	time hydrogel was stable in vitro (proteinase K; [13]): approximately 5 days; time until hydrogel became stable (dynamic gelation process) ([1]; 10.317 mM (1 wt%) peptide in PBS, heating-cooling process (Figure S3)): ≤ 2 min; time to return to gel after injection ([1]; rheology before and after injection (Fig. 1d)): 5 min; effect on cell proliferation / cytotoxicity, L929 (mouse fibroblast (L929)): reduced the cytotoxicity; effect on cell proliferation / cytotoxicity, HUVEC [2]: reduced the cytotoxicity; effect on RA-FLS proliferation at 50 μM ([3]; 50 μM): significantly inhibited RA-FLS proliferation; live/dead staining, L929 (L929): less L929 and HUVEC cells were dead; live/dead staining, HUVEC (HUVEC): less L929 and HUVEC cells were dead; live/dead staining, RA-FLS (RA-FLS [4]): significantly enhanced the ratio of dead cells/live cells; expression of M1 macrophage related proteins (iNOS, IL-6, TNF-α) [8]: best inhibitory effect; IL-6 expression level in synovial tissue (immunohistochemistry) (AIA mice [10]): decreased to a similar level to normal group; level of serum IL-6 (AIA mice [11]): slightly lower; level of serum TNF-α (AIA mice [11]): slightly lower
CN(Cc1cnc2nc(N)nc(N)c2n1)c1ccc(C(=O)N[C@@H](CCC(=O)NCC(=O)N[C@@H](Cc2ccccc2)C(=O)N[C@@H](Cc2ccccc2)C(=O)N[C@@H](Cc2ccc(O)cc2)C(=O)O)C(=O)O)cc1 [MTX-GFFY] ({DAMPA-γGlu}-GFFY-OH)	gradually decreased	50%	obviously decreased	–	–	paw swelling was alleviated	–	synovial evasion was inhibited	significantly decreased	–	below 33 °C	time after which hydrogel became flowable (proteinase K; [13]): 1 days; effect on RA-FLS at 100 μM ([3]; 100 μM): mild effects
CN(Cc1cnc2nc(N)nc(N)c2n1)c1ccc(C(=O)N[C@@H](CCC(=O)O)C(=O)O)cc1 [MTX, methotrexate, reference compound]	–	100%	inhibited approximately half	not obvious	significantly decreased	paw swelling was alleviated	gradually decreased	synovial evasion was inhibited	significantly decreased	lowest among all treatment groups	below 33 °C	wound-healing rate at 12 h (RA-FLS [5]; 12 h): 50%
